INS promoter act = TRM-6 insulin promoter activation; TRM-6 cells, insulin promoter eGFP reporter, imaging; plate-scaled: unstimulated 0, stimulated control 100; activation, % at 2 µM; hit rate 0.81% among 130,000;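 active means activation at 2 µM above a set limit, confirmed on inspection of the cell images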;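 further: share of cells whose green reporter signal exceeds an intensity cutoff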
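Material: Human fetal islet-derived TRM-6 cells with tamoxifen-inducible insulin promoter–eGFP reporter | Medium: Low-glucose (5.5 mM) medium with tamoxifen | Probe or stimulus: Tamoxifen inducer, 0.75 µM, in seeding medium | Schedule: Tamoxifen pre-incubation 15 h overnight, then compound exposure 48 h at 37 °C | Detection: High-content imaging of fixed cells with Hoechst nuclear stain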
Active calls of the source: *; + = active, no number; [ ] = another dose, or the depositor's remark. Shown is part of a subset that was picked to be rich in hits.

SMILES | INS promoter act
Cc1cc(NC(=O)CSc2nc3c([nH]c4ccccc43)c(=O)n2-c2cccc(C(F)(F)F)c2)no1 | -5
COc1ccc(N(C(=O)Cn2nnc3ccccc32)C(C(=O)NC(C)(C)C)c2ccc(OC)c(O)c2)cc1 (configuration not stated) | -7
CCOC(=O)c1cccc(NC(=O)Cn2c(CC(=O)N3CCCC3)nc3ccccc32)c1 | 3
CN1CCN(C(=O)CN(Cc2ccc(Cl)cc2)S(C)(=O)=O)CC1 | 579*
CCN(CC)S(=O)(=O)c1cccc(-c2nnc(SCC(=O)N3CCC(C(=O)O)CC3)n2N)c1 | -6
COc1cc(OC)c(OC)cc1CNc1cc(C)ccc1OC | 9
O=C1NC2(CCC3(CC2)OCCO3)NN1c1ccc(Cl)cc1 | 8
Cc1c(O)c(=O)ccn1Cc1ccccc1 | 257*
Cc1ccc(C2NNC(=O)C2NC(=O)c2ccccc2)cc1 (configuration not stated) | 0
COc1ccc(-c2nc3cc(NC(=O)c4ccc5c(c4)OCO5)ccc3o2)cc1 | -9
Nc1ccc(C(=O)OCc2csc(-c3ccccc3)n2)cc1[N+](=O)[O-] | 3
CCCNC(=O)Cn1cnc([N+](=O)[O-])n1 | -8
O=C(Nc1ccc2nc3n(c(=O)c2c1)CCCC3)c1cccc([N+](=O)[O-])c1 | 0
Cc1cccc(N2CCN(CCNC(=O)c3cc4c(s3)CS(=O)(=O)C4)CC2)c1C | -6
CC(=O)c1sc(NC(=O)COc2ccc(Cl)cc2Cl)nc1C | 290*
CC1c2nc3ccccc3n2C(CC(=O)NCc2ccccn2)C(=O)N1Cc1ccccc1 (configuration not stated) | -9
Cc1cc(NC(=O)c2cnn3c(C(F)(F)F)cc(-c4ccccc4)nc23)no1 | 429*
COc1ccc(-c2noc(CCC(=O)N3CCC(C)CC3)n2)cc1 | 113
CCOC(=O)COc1ccc(S(=O)(=O)Nc2ccc3c(c2)OCCO3)cc1 | 460*
C/C(=N/NS(C)(=O)=O)c1ccc2ccccc2c1 | -7
O=C(Nc1ccccc1)c1ccc(NC2CCCCC2)c(S(=O)(=O)N2CCOCC2)c1 | 242
C[C@@H]1NC(=O)[C@H](CCCN=C(N)N)NC(=O)c2cc([N+](=O)[O-])cc(I)c2OCC[C@@H](C(N)=O)NC1=O | -9
Cc1ccccc1-c1noc(-c2cccs2)n1 | -80
COc1ccc(S(=O)(=O)N2CCCC2C(=O)Nc2ccc(C(C)=O)cc2)cc1 (configuration not stated) | -71
CC(CN1CCCCC1)OC(=O)C(C)(c1ccccc1)c1ccccc1 (configuration not stated) | 8
SMILES | INS promoter act
COn1c(SCc2ccc(Cl)cc2)nc2ccccc2c1=O | 77*
CCOC(=O)c1cccc(NC(=O)CSc2nnc(CNc3ccc(C)cc3)n2CC)c1 | 0
CN1\C(=C/C=C/C=C/C=[N+](C)C)C(C)(C)c2ccccc21 | 567*
Cc1sc2ncn(Cc3ccccc3F)c(=O)c2c1C | 0
COc1cc(NC(=O)CSc2nc3ccccc3n2-c2ccccc2)c(C)cc1[N+](=O)[O-] | 7
O=C(CN1C(=O)c2cccc3cccc(c23)C1=O)N1CCOCC1 | -8
O=C(/C=C/c1ccc(N2CCC(c3ccccc3)=N2)cc1)c1ccccc1 | 456*
CCC(=O)Nc1ccc(C(=O)CN2CCC(C)CC2)cc1 | 8
CCCc1cc(=O)[nH]c(SCc2cccnc2)n1 | 342
Cc1cc(C)cc(NC(=O)C2(c3cccs3)CCOCC2)c1 | 8
Cc1ncc(CN2CCCC(CCC(=O)NCc3ccccc3F)C2)s1 (configuration not stated) | 0
Cc1ccc(S(=O)(=O)NCCOc2nc(N3CCOCC3)nc(N3CCOCC3)n2)cc1 | -4
Cc1ccc(NC(=S)NC(NC(=O)c2ccccc2C)C(Cl)(Cl)Cl)c(C)c1 (configuration not stated) | -3
O=C(O)CCC(=O)Nc1ccc(Br)c(Cl)c1 | -2
CCN1C(=O)N(C)C(N(O)C(=O)NC)C1(C)C (configuration not stated) | -9
CCCOc1ccc2c(=O)c(-c3cc(C(=O)OC)oc3C)c(C)oc2c1 | -8
O=C(c1ccco1)N1CCN(C(c2ccc(F)cc2)c2nnnn2Cc2cccs2)CC1 (configuration not stated) | -10
Cc1ccc(C(=O)CSc2nnc(-c3ccccc3)o2)cc1 | 113
CCC(C)(C)NC(=O)C1CCN(S(=O)(=O)c2cccs2)CC1 | +[fluoresces]
Cn1c(N)c(C(=O)COC(=O)c2ccc3c(c2)OCCO3)c(=O)n(C)c1=O | -10
CCn1c(SCC(=O)N2CCCC(C)C2)nnc1-c1ccc(S(=O)(=O)N2CCN(C)CC2)cc1 (configuration not stated) | 81*
CCN(CC)S(=O)(=O)c1cccc(C(=O)N2CC(O)CC2C(=O)O)c1 (configuration not stated) | 443*
O=C(CCCC(=O)N(CC(=O)NC1CCCC1)Cc1ccccc1)Nc1ccccn1 | -7
CCS(=O)(=O)c1ccc2oc(SCC(=O)NC3CCCC(C)C3C)nc2c1 (configuration not stated) | 93*
CC(C)(C)NC(=O)CN(Cc1cccs1)C(=O)CCC(=O)Nc1nccs1 | 117
SMILES | INS promoter act
Cc1cc(C)c(OCC(=O)Nc2nnn(C)n2)c(Br)c1 | 77*
O=C(Nc1cc(Cl)cc(Cl)c1)c1ccc(Cn2c(=O)[nH]c3ccsc3c2=O)cc1 | -61
Cc1ccc(S(=O)(=O)CCC(=O)N2CCc3ccccc32)cc1 | 4
CCOC(=O)c1ccccc1NC(=O)C(C)Oc1ccccc1 (configuration not stated) | -6
Cc1ccc(CNC(=O)C(Cc2ccccc2)NS(=O)(=O)c2cccs2)cc1 (configuration not stated) | 96*
O=C(Nc1cc(Cl)cc(Cl)c1)c1cccc(OC(F)F)c1 | 4
CCn1c(SCC(=O)N2CCN(c3ccccc3)CC2)nnc1-c1ccncc1 | 6
CC(=O)OC1COC(N2CCc3ccccc32)C(OC(C)=O)C1OC(C)=O (configuration not stated) | -3
Cc1ccc2c(c1)[C@@H](O)C[C@@H](C)N2N=O | -3
COc1ccc(-c2noc(CCN3C(=O)c4ccccc4C3=O)n2)cc1OC | -9
COC(=O)CN1C(=O)S/C(=C/c2ccc(N3CCCCC3)o2)C1=O | 184*
COc1ccc(/C=N/NC(=O)CCNc2n[nH]c(=O)[nH]c2=O)c(OC)c1 | -3
O=C(CC1CCCCC1)N1CCCC(c2nc(-c3ccc(S(=O)(=O)N4CCCC4)cc3)no2)C1 (configuration not stated) | 9
COc1cccc(C(C(=O)NC2CCCC2)N(Cc2ccccc2OC)C(=O)c2ccco2)c1 (configuration not stated) | 214
O=C1OC(N2CCN(C/C=C/c3ccccc3)CC2)c2ccccc21 (configuration not stated) | -83
Cc1cc(Cl)c(OCCCN2CCCCC2)c(Br)c1 | 146
COC(=O)c1ccc(S(=O)(=O)NNC(=O)COc2ccc(C)cc2)cc1 | 0
O=C(Nc1cccc(Cl)c1)OCCN1CCN(Cc2ccccc2)CCC1=O | 10
CN(C)C=NC(=O)/C(C#N)=C/c1ccccc1 | 0
Cc1ccc(S(=O)(=O)CC(C)N2CCN(C3CCCCC3)CC2)cc1 (configuration not stated) | 103
CCOc1ccc(NC(=S)N2CCCN(Cc3cc(C)ccc3C)C2)cc1 | 7
CCc1nc(SCC(=O)Nc2nnc(CC)s2)c2c(C)c(C)sc2n1 | 254*
CCOc1ccc(-n2c(Cc3cc(=O)[nH]c(=O)[nH]3)nnc2SCC(=O)Nc2nnc(C)s2)cc1 | 5
CCN(C(=S)NC(=O)c1ccccc1Br)C1CCCCC1 | -8
CC1CCN(C(=O)COc2cccc3c2CCN(Cc2ccccc2)C3=O)CC1 | 8
Cc1cc(C(=O)Nn2c(-c3ccncc3)nc3ccccc3c2=O)ccc1[N+](=O)[O-] | 0

Assay outcomes deposited in PubChem BioAssay by Columbia University Molecular Screening Center.
